# Results gathered from unrelated publications.
# Target: Adenosine receptor A3 (ADORA3, Homo sapiens, UniProt P0DMS8)
# One construct used (P0DMS8 1-318): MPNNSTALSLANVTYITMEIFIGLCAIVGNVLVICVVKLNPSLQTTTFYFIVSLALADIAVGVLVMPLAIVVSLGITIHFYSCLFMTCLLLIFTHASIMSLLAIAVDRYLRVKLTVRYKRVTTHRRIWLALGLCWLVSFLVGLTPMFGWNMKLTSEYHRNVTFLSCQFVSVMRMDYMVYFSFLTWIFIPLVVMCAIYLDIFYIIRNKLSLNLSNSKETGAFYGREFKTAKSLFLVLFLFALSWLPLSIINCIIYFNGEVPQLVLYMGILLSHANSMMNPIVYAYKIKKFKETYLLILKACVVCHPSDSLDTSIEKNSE
observed,technique,notes,Ki [nM],SMILES
ligand displacement,radioligand,cell membranes,> 10000,CN1CCCn2c1nc1c2c(=O)n(C)c(=O)n1C
ligand displacement,radioligand,cell membranes,38.1,CNC(=O)[C@@]12C[C@@H]1[C@@H](n1cnc3c(NCc4cn(C56CC7CC(CC(C7)C5)C6)nn4)nc(Cl)nc31)[C@H](O)[C@@H]2O
ligand displacement in cells,BRET,,158,Nc1nc2c(cnn2CCc2ccccc2)c2nc(-c3ccco3)nn12
ligand displacement in cells,radioligand,,3.6,CNC(=O)[C@@]12C[C@@H]1[C@@H](n1cnc3c(NCc4cccc(Cl)c4)nc(C#Cc4cccc(C(=O)NCCOCCOCCOCCOCCOCCOCCC(=O)N5CCC(c6ccc(-c7cc(C(=O)O)cc8cc(-c9ccc(C(F)(F)F)cc9)ccc78)cc6)CC5)c4)nc31)[C@H](O)[C@@H]2O
ligand displacement,radioligand,cell membranes,159,CC(C)=CCNc1ncnc2c1ncn2[C@@H]1O[C@H](CO)[C@@H](O)[C@H]1O
ligand displacement,radioligand,cell membranes,> 1000,COCCOc1ccc(N2CCN(CCn3ncc4c3nc(N)n3nc(-c5ccco5)nc43)CC2)cc1
ligand displacement,radioligand,,116,O=C(NCCC(c1ccccc1)c1ccccc1)[C@H]1S[C@@H](n2cnc3c(NCc4cccc(I)c4)ncnc32)[C@H](O)[C@@H]1O
ligand displacement,radioligand,,16,CCNC(=O)C1OC(n2cnc3c(N)nc(NN=CC4CCC=CO4)nc32)C(O)C1O (stereo not shown)
ligand displacement,radioligand,cell membranes,> 1000,CCCCn1c(=O)c2[nH]c(C34CC5CC(CC3C5)C4)nc2n(CCCO)c1=O
ligand displacement,radioligand,cell membranes,5460,NC1C(O)C(n2cnc3c(NCc4cccc(I)c4)ncnc32)C2CC12 (stereo not shown)
ligand displacement,radioligand,cell membranes,> 10000,CCCCCN1CCCn2c1nc1c2c(=O)n(C)c(=O)n1C
ligand displacement,radioligand,,4380,OC[C@@]12C[C@@H]1[C@@H](n1cnc3c(NC(C4CCCC4)C4CCCC4)nc(Cl)nc31)[C@H](O)[C@@H]2O
ligand displacement,radioligand,cell membranes,36.7,CNC(=O)[C@@]12C[C@@H]1[C@@H](n1cnc3c(NCc4cn(-c5ccc(C(=O)NCCCF)cc5)nn4)nc(Cl)nc31)[C@H](O)[C@@H]2O
ligand displacement in cells,BRET,,7.59,Nc1nc2ccc(Cl)cc2c2nc(-c3ccco3)nn12
ligand displacement,radioligand,cell membranes,2190,O[C@@H]1[C@H](O)[C@@H]2C[C@@H]2[C@H]1n1cnc2c(NCc3cn(C45CC6CC(CC(C6)C4)C5)nn3)nc(Cl)nc21
ligand displacement,radioligand,cell membranes,> 10000,CCCN1CCCn2c1nc1c2c(=O)n(C)c(=O)n1C
